Source: ChEMBL document CHEMBL2384933, “Vitexin inhibits inflammatory pain in mice by targeting TRPV1, oxidative stress, and cytokines” (J Nat Prod, 2013)
Calls of active or inactive are those of the source.

Tests used:
Assay type in all cases: functional, organism-based
Mus musculus [1] = assay: Antinociceptive activity in Swiss mouse assessed as inhibition of carrageenan-induced thermal hyperalgesia at 1 mg/kg, ip administered 30 mins prior to carrageenan-challenge measured after 1 to 5 hrs by hot plate test; design: dose 1 mg/kg
How it was run: (§1)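 Doses of 1–10 mg/kg given ip 30 min before intraplantar carrageenan (300 μg/paw). Hot plate held at 55 °C; latency to jump or lick paws recorded at 1, 3 and 5 h, with a 30 s cutoff. Two baseline latencies taken at least 10 min apart. Six mice per group.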

Mus musculus [2] = assay: Antinociceptive activity in Swiss mouse assessed as inhibition of carrageenan-induced thermal hyperalgesia at 3 to 10 mg/kg, ip administered 30 mins prior to carrageenan-challenge measured after 1 to 5 hrs by hot plate test; how it was run: as §1
Mus musculus [3] = assay: Antinociceptive activity in Swiss mouse assessed as inhibition of carrageenan-induced mechanical hyperalgesia at 1 to 3 mg/kg, ip administered 30 mins prior to carrageenan-challenge measured after 5 hrs by electronic pressure-meter test
How it was run: (§2)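 Doses of 1–10 mg/kg given ip 30 min before intraplantar carrageenan (300 μg/paw). Electronic pressure-meter applied to mice on a wire grid floor; paw withdrawal with flinching was the end point, and each value is the average of three readings. Result reported as Δ withdrawal threshold (g) from baseline at 1, 3 and 5 h. Six mice per group; two-way ANOVA.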

Mus musculus [4] = assay: Antinociceptive activity in Swiss mouse assessed as inhibition of carrageenan-induced mechanical hyperalgesia at 10 mg/kg, ip administered 30 mins prior to carrageenan-challenge measured after 1 to 5 hrs by electronic pressure-meter test; design: dose 10 mg/kg; how it was run: as §2
Mus musculus [5] = assay: Antinociceptive activity in Swiss mouse assessed as inhibition of carrageenan-induced mechanical hyperalgesia at 1 to 3 mg/kg, ip administered 30 mins prior to carrageenan-challenge measured after 3 hrs by electronic pressure-meter test; how it was run: as §2
Mus musculus [6] = assay: Antinociceptive activity in ip dosed Swiss mouse assessed as inhibition of carrageenan-induced thermal hyperalgesia administered 30 mins prior to carrageenan-challenge measured after 1 to 5 hrs by hot plate test; how it was run: as §1
Mus musculus [7] = assay: Antinociceptive activity in ip dosed Swiss mouse assessed as inhibition of carrageenan-induced mechanical hyperalgesia administered 30 mins prior to carrageenan-challenge measured at 1 to 5 hrs by electronic pressure-meter test; how it was run: as §2
Mus musculus [8] = assay: Antinociceptive activity in Swiss mouse assessed as decrease in complete Freund's adjuvant-induced time spent for licking paw at 10 mg/kg, ip administered 30 mins prior to complete Freund's adjuvant-challenge measured after 30 mins; design: dose 10 mg/kg
How it was run: (§3)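 Dosed ip 30 min before intraplantar CFA (10 μL/paw). Flinches and licking time of the injected paw counted over 0–30 min and expressed as totals for 30 min. Six mice per group; representative of two experiments.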

Mus musculus [9] = assay: Antinociceptive activity in Swiss mouse assessed as decrease in capsaicin-induced time spent for licking paw at 10 mg/kg, ip administered 30 mins prior to capsaicin-challenge measured after 5 mins; design: dose 10 mg/kg
How it was run: (§4)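 Pretreatment ip 30 min before intraplantar capsaicin (1.6 μg/paw), given after an adaptation period. Mice observed individually for 5 min afterwards. Total flinches and time spent licking the injected paw were scored. Six mice per group; representative of two experiments; one-way ANOVA with Tukey's test.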

Mus musculus [10] = assay: Antinociceptive activity in Swiss mouse assessed as inhibition of capsaicin-induced paw flinching at 10 mg/kg, ip administered 30 mins prior to capsaicin-challenge measured after 5 mins; design: dose 10 mg/kg; how it was run: as §4
Mus musculus [11] = assay: Antinociceptive activity in Swiss mouse assessed as decrease in formalin-induced time spent for licking paw at 10 mg/kg, ip administered 30 mins prior to formalin-challenge measured after 30 mins; design: dose 10 mg/kg
How it was run: (§5)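 Given ip 30 min before intraplantar formalin (25 μL of 1.5% in saline). Paw flinches and licking time recorded from 0 to 30 min in 5-min bins, covering the first (0–5 min) and second (10–30 min) phases. Six mice per group; representative of two experiments.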

Mus musculus [12] = assay: Antinociceptive activity in Swiss mouse assessed as inhibition of formalin-induced paw flinching at 10 mg/kg, ip administered 30 mins prior to formalin-challenge measured after 30 mins; design: dose 10 mg/kg; how it was run: as §5
Mus musculus [13] = assay: Antinociceptive activity in Swiss mouse assessed as inhibition of phenyl-p-benzoquinone-induced writhing response at 10 mg/kg, ip administered 30 mins prior to phenyl-p-benzoquinone-challenge measured for 20 mins; design: dose 10 mg/kg
How it was run: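 Pretreatment ip 30 min before ip phenyl-p-benzoquinone (1890 μg/kg in 2% DMSO/saline). Cumulative writhing score counted over 20 min. Six mice per group; representative of two experiments.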

Mus musculus [14] = assay: Antinociceptive activity in Swiss mouse assessed as inhibition of acetic acid-induced writhing response at 0.3 mg/kg, ip administered 30 mins prior to acetic acid-challenge measured for 20 mins; design: dose 0.3 mg/kg
How it was run: (§6)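 Doses of 0.3–10 mg/kg given ip in saline 30 min before ip acetic acid (0.8% v/v in saline, 10 mL/kg). Cumulative abdominal writhing counted over 20 min and presented in 2-min intervals. Six mice per group; representative of two experiments.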

Mus musculus [15] = assay: Antinociceptive activity in Swiss mouse assessed as inhibition of acetic acid-induced writhing response at 10 mg/kg, ip administered 30 mins prior to acetic acid-challenge measured for 20 mins; design: dose 10 mg/kg; how it was run: as §6
Mus musculus [16] = assay: Antinociceptive activity in Swiss mouse assessed as inhibition of acetic acid-induced writhing response at 1 to 3 mg/kg, ip administered 30 mins prior to acetic acid-challenge measured for 20 mins; how it was run: as §6
Mus musculus [17] = assay: Antinociceptive activity in ip dosed Swiss mouse assessed as inhibition of acetic acid-induced writhing response administered 30 mins prior to acetic acid-challenge measured for 20 mins; how it was run: as §6
Mus musculus [18] = assay: Antinociceptive activity in Swiss mouse assessed as inhibition of complete Freund's adjuvant-induced paw flinching at 10 mg/kg, ip administered 30 mins prior to complete Freund's adjuvant-challenge measured after 30 mins; design: dose 10 mg/kg; how it was run: as §3

Question: For `O=c1cc(-c2ccc(O)cc2)oc2c([C@@H]3O[C@H](CO)[C@@H](O)[C@H](O)[C@H]3O)c(O)cc(O)c12` [VITEXIN], which inhibition (Mus musculus [1]) is on record?
Answer: The inhibition was “inactive”.

Question: And the inhibition (Mus musculus [2])?
Answer: The inhibition was “Active”.

Question: What about the inhibition (Mus musculus [3]) of the same molecule?
Answer: Its inhibition is “Active”.

Question: And the inhibition (Mus musculus [4])?
Answer: Its inhibition is “Active”.

Question: And the inhibition (Mus musculus [5])?
Answer: The inhibition was “Active”.

Question: And the inhibition (Mus musculus [6])?
Answer: Its inhibition is “Dose-dependent effect”.

Question: What about the inhibition (Mus musculus [7]) of the same molecule?
Answer: The inhibition was “Dose-dependent effect”.

Question: What about the inhibition (Mus musculus [8]) of the same molecule?
Answer: The inhibition was “Active”.

Question: What about the inhibition (Mus musculus [9]) of the same molecule?
Answer: Its inhibition is “Active”.

Question: And the inhibition (Mus musculus [10])?
Answer: The inhibition was “Active”.

Question: What about the inhibition (Mus musculus [11]) of the same molecule?
Answer: Its inhibition is “Active”.

Question: What about the inhibition (Mus musculus [12]) of the same molecule?
Answer: The inhibition was “Active”.

Question: And the inhibition (Mus musculus [13])?
Answer: The inhibition was “Active”.

Question: And the inhibition (Mus musculus [14])?
Answer: The inhibition was “Active”.

Question: What about the inhibition (Mus musculus [15]) of the same molecule?
Answer: The inhibition was “Active”.

Question: What about the inhibition (Mus musculus [16]) of the same molecule?
Answer: The inhibition was “Active”.

Question: What about the inhibition (Mus musculus [17]) of the same molecule?
Answer: The inhibition was “Dose-dependent effect”.

Question: What about the inhibition (Mus musculus [18]) of the same molecule?
Answer: The inhibition was “Active”.
